The results in this text go back to PubChem BioAssay AID821 (SRMLSC, 2007).

Active and inactive are the calls of the source.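 Rule for the calls: active = compounds whose fitted half-maximal concentration for reducing fibroblast viability is 100 µM or lower; inactive = the rest.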

As a reminder, the viability is a read-out of living cells in per cent, often relative to untreated cells.

The assay can be described thus: inhibition of LL 47 lung fibroblast growth, concentration-response curve, selectivity screen for endothelial cell growth inhibitor project, cellular system, ATP luminescence readout (AID 821).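 Note: 100% = median of untreated cell-only wells and 0% = no luminescence.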 Conditions: LL 47 lung fibroblast viability, ATP luminescence; at 20 µM (top of the series). Summed up:
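Assay system: LL 47 human lung fibroblast cells | Amount: 1,150 cells/well | Schedule: 72 h exposure, 37 °C | Measured by: CellTiter-Glo luminescence | Measure: Percent viability relative to untreated wells, EC50 via 4-parameter fit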
`CCOC(=O)c1sc(NC(=O)CSc2nnnn2-c2ccc(C)c(C)c2)nc1C`: the viability was 83.3% (inactive).
As for `NC(=O)Cc1c[nH]c2cccc(O)c12`, the viability was 111% (inactive).
For the molecule `CC(C(=O)N1CCOCC1)N1C(=O)c2ccccc2C1=O` (centres undefined), the viability was 117% (inactive).
Regarding `Cn1c(=O)cc(SCC(=O)NCC2COc3ccccc3O2)c2ccccc21` (centres undefined), the viability is 104% (inactive).
Under `CC1CCCC(NC(=O)C2CCN(S(=O)(=O)N3CCC4(CC3)OCCO4)CC2)C1C` (centres undefined) stands 100% (inactive).
The figure for `Cc1nc2sccn2c(=O)c1CCN1CCC(=C(c2ccc(F)cc2)c2ccc(F)cc2)CC1` is 91.4% (inactive); for `CCOC(=O)c1ccc(NC(=O)CCc2nc(-c3ccc(C)cc3)no2)cc1` it is 98.6% (inactive); for `Cc1ccc2[nH]c3c(N4CCN(Cc5ccccc5)CC4)ncnc3c2c1` it is 88.2% (inactive).
Under `COc1cccc(-c2cc(C(=O)Nc3cc(C)n(Cc4ccc(Cl)cc4)n3)no2)c1` stands 92% (inactive); under `CC(=O)Nc1ccc(S(=O)(=O)N2CCN(c3nc(NC4CCCC4)c4ccccc4n3)CC2)cc1`, 84.8% (inactive).
Consider `COc1ccc(O)c(-c2cc(-c3cccc(Br)c3)n[nH]2)c1`, for which the viability is 86.3% (inactive).
Regarding `N#C/C(=C/c1ccc(N2CCCCCC2)o1)c1ccc(Cl)cc1`, the viability was 100% (inactive).
In the case of `O=C(Nc1ccccc1)c1cccc(-c2nnc(-c3ccccc3)o2)c1`, the viability is 102% (inactive).
The figure for `O=C(CC1SCCNC1=O)Nc1cc(Cl)cc(Cl)c1` (centres undefined) is 100% (inactive); for `CC1CC(C)(C)CC2(C1)NC(=S)N(c1ccccc1)N2` (centres undefined) it is 109% (inactive); for `CCCCCCn1c(O)c(C=NC2CCCCC2N)c(=O)[nH]c1=O` (centres undefined) it is 113% (inactive).
The figure for `CN1CCN(c2ccccc2NC(=O)c2ccc(-c3ccc(Cl)cc3Cl)o2)CC1` is 88.2% (inactive).
As for `Cc1c(CCOC(=O)C2C3CC4CC(C3)CC2C4)sc[n+]1CC(=O)c1ccc(Br)cc1` (centres undefined), the viability was 93.4% (inactive).
Consider `Nc1nc(-c2ccccc2)cc(-c2ccccc2O)n1`, for which the viability was 104% (inactive).
Under `N/C(Cc1ccc(Cl)cc1)=N\OC(=O)c1ccc2ccccc2c1` stands 91.6% (inactive).
Under `Cc1nc(Nc2ccc3c(c2)OCCO3)c2nnn(Cc3ccccc3Cl)c2n1` stands 102% (inactive).
The figure for `COc1ccc(CN2CCn3ncc(C(=O)Nc4cc(C)cc(C)c4)c3C2=O)cc1` is 105% (inactive); for `O=S1(=O)c2ccccc2N=NN1Cc1cc(Cl)cc(Cl)c1` it is 84.5% (inactive).
With `O=C(CCN1CCN(Cc2ccccc2)CC1)Nc1ccc(OCc2ccccc2)cc1`, the viability was 97.3% (inactive).
Under `Nc1c(C(=O)Nc2ccc3c(c2)OCCO3)nnn1CCc1ccccc1` stands 82.1% (inactive); under `CCOc1ccc(-c2nn3c(-c4ccccc4)nnc3s2)cc1`, 113% (inactive).
Under `CCOC(=O)c1c(NC(=O)COc2ncnc3sccc23)sc2c1CCC2` stands 83.6% (inactive).
With `COC(=O)c1ccccc1NC(=O)c1cc(-c2cccs2)on1`, the viability was 90.8% (inactive).
For the molecule `Cc1nc(C)c(-c2csc(Nc3cccnc3)n2)s1`, the viability is 87.8% (inactive).
Turning to `C=CCOC(=O)C1=C(C)NC(SCC(=O)Nc2nccs2)=C(C#N)C1c1cccs1` (centres undefined), the viability is 91.3% (inactive).
As for `C/C(CC1CC2=C(CC1(C)C)C(C)(C)CCC2)=N\NC(N)=S` (centres undefined), the viability is 87.7% (inactive).
Turning to `CCN(CC(O)Cn1c2ccccc2c2ccccc21)S(=O)(=O)c1ccc(C)cc1` (centres undefined), the viability is 96.4% (inactive).
The figure for `COc1ccc(NC(=O)CSc2nnc(-c3cccs3)n2-c2ccccc2)cc1` is 105% (inactive).
Under `CC1(c2ccccc2)CC(C)(C)N2C(=O)C3(C(C#N)=C(N)Oc4cc(O)ccc43)c3cccc1c32` (centres undefined) stands 87.7% (inactive); under `c1ccc(CC2CCN(C3=Nc4cccc5cccc3c45)CC2)cc1`, 80.8% (inactive); under `Cn1c(=O)c2c(nc(Oc3ccc4c(c3)OCO4)n2Cc2ccc(Cl)cc2)n(C)c1=O`, 87.5% (inactive).
Regarding `Cc1ccc2c(c1)[nH]c1c(N3CCN(Cc4ccccc4)CC3)ncnc12`, the viability was 88.3% (inactive).
In the case of `CCCOC(=O)c1ccc(Oc2cn[nH]c2-c2ccc(OC)cc2O)cc1`, the viability was 86.6% (inactive).
Under `CCCS(=O)(=O)N1CCC(C(=O)N2CCC3(CC2)OCCO3)CC1` stands 97.5% (inactive).
As to `COc1ccc(-n2c(SCC(=O)Nc3sc4c(c3C#N)CCCC4)nnc2-c2ccc(O)cc2)cc1`, the viability was 94.1% (inactive).
The figure for `COCCn1c(C)cc(C(=O)CSc2nc3ccccc3o2)c1C` is 129% (inactive).
The figure for `Cc1cc(C)cc(OC(=O)CS(=O)c2ccc(C(F)(F)F)cc2[N+](=O)[O-])c1` (centres undefined) is 98.3% (inactive); for `COc1ccc(CCn2c(=S)[nH]c3cc(C(=O)NCc4ccco4)ccc3c2=O)cc1OC` it is 108% (inactive); for `Cc1ccc(S(=O)(=O)c2c(C)nn(C(C)(C)C)c2OC(=O)c2ccco2)cc1` it is 108% (inactive).
On to `COc1cc2c(C(=O)NCc3ccc4c(c3)OCO4)cn(CC(C)C)c(=O)c2cc1OC`, for which the viability is 106% (inactive).
The figure for `COC(=O)C1=C(C)N=c2s/c(=C3\C(=O)Nc4ccccc43)c(=O)n2C1c1ccccc1` (centres undefined) is 80.9% (inactive); for `Cc1ccccc1N1C(=O)CC(Sc2nnc(-c3ccccc3)o2)C1=O` (centres undefined) it is 90.5% (inactive).
The figure for `CCOc1c(Br)ccc2c1sc1nc[nH]c(=O)c12` is 102% (inactive).
For `Cc1ccc2c(c1)c1cccc3c1n2CCN3CCC(N)=O`, the viability was 89% (inactive).
Under `CC1CCN(S(=O)(=O)c2ccc(NC(=O)Cn3nnc(-c4ccccc4F)n3)cc2)CC1` stands 90.8% (inactive); under `O/N=C1\CC/C(=N\O)c2nn(-c3ccccc3Cl)nc21`, 87.3% (inactive); under `Cc1cc(=O)[nH]c2ccc(Cl)cc12`, 102% (inactive).
The figure for `Cc1cccc(NC(=O)c2sc3nc4c(c(-c5cccs5)c3c2N)CN(C)CC4)c1` is 86.7% (inactive); for `CC1=C(C(=O)OC2CCCCCCC2)C(c2cc3c(cc2Br)OCO3)CC(=O)N1` (centres undefined) it is 82.2% (inactive).
The figure for `O=C(CCC1CCCC1)c1c(O)c2ccccc2oc1=O` is 93.9% (inactive); for `O=C(Nc1ccc(Cl)c(Cl)c1)C1=Cc2ccccc2OC1` it is 99.6% (inactive).
For `O=C1c2[nH]nc(-c3ccccc3O)c2C(c2cccc(Cl)c2)N1Cc1ccco1` (centres undefined), the viability is 98.4% (inactive).
As for `CC12CCC(=O)C=C1CCC1C2CCC2(C)C(O)CCC12` (centres undefined), the viability was 95.3% (inactive).
As to `C=CCn1c(O)c(C2=c3ccccc3=NC2=O)s/c1=N/c1nccs1`, the viability is 88% (inactive).
The figure for `O=C(NCc1ccc2c(c1)OCO2)C1CCC(CNS(=O)(=O)c2cccc3nsnc23)CC1` (centres undefined) is 106% (inactive); for `CCc1cc(-c2n[nH]c(C)c2Oc2ccc(C(C)C)cc2)c(O)cc1O` it is 85.5% (inactive); for `CCn1c(=N)n(CC(=O)C23CC4CC(CC(C4)C2)C3)c2ccccc21` it is 86% (inactive).
Turning to `Cc1ccc(-c2nnc(N3CCN(C(=O)CSc4ncn[nH]4)CC3)c3ccccc23)cc1`, the viability was 102% (inactive).
The figure for `CC(=O)c1c(C)[nH]c(C(=O)CSc2nnc(-c3ccccc3)n2Cc2ccc3c(c2)OCO3)c1C` is 94.2% (inactive); for `CCCOC(=O)c1ccc(Oc2c(-c3ccc(OC)cc3O)n[nH]c2C)cc1` it is 97.5% (inactive).
Under `Cc1ccc2[nH]c(=O)c(C3C(C#N)=C(N)Oc4c3ccc3cccnc43)cc2c1` (centres undefined) stands 86.9% (inactive).
For the molecule `C=CCN1C(=Nc2cccnc2)SCC1(O)c1ccc(C)cc1` (centres undefined), the viability was 86.4% (inactive).
Regarding `OC(C#Cc1ccccn1)c1cccs1` (centres undefined), the viability is 98.2% (inactive).
Under `COc1ccc2[nH]c(=O)c(CN(C3CCCCC3)C(c3nnnn3Cc3ccco3)C(C)C)cc2c1` (centres undefined) stands 83.2% (inactive).
For `Cc1nn(-c2ccc(F)cc2)c(C)c1NS(=O)(=O)c1ccc(Cl)cc1`, the viability is 90.7% (inactive).
On to `COc1ccc(Cc2nc(C(=O)Nc3ccc(Cl)cc3)cs2)cc1`, for which the viability was 84.3% (inactive).
Under `COc1ccc(OC)c2sc(N3CCCCC3)nc12` stands 96.8% (inactive).
The figure for `CCCCCCn1c(SCC(=O)c2c(N)n(C)c(=O)n(C)c2=O)nc2ccccc21` is 98.8% (inactive).
As to `Cc1ccc(C)c(C(C)NC(=O)C2C3CCC(O3)C2C(=O)O)c1` (centres undefined), the viability is 94.5% (inactive).
Regarding `CC(=O)n1cc(-c2ccncc2)c2ccccc21`, the viability is 98.4% (inactive).
Turning to `Clc1cnc(N/N=C/c2cccs2)c(Cl)c1`, the viability was 88.3% (inactive).
As for `Nc1c(S(=O)(=O)c2ccccc2)c2nc3ccccc3nc2n1/N=C/c1cccc(O)c1`, the viability was 94.2% (inactive).
For `O=[N+]([O-])c1cccnc1N1CCC(c2cc(-c3cccc(C(F)(F)F)c3)n[nH]2)CC1`, the viability was 102% (inactive).
The figure for `CCOc1cc(C(=O)CSc2nnc(CNc3ccc(Cl)cc3)o2)ccc1NC(=O)CC` is 96% (inactive); for `Cc1ccc2c(c1)c1c(n2CC(O)Cn2c(C)nc3ccccc32)CCCC1` (centres undefined) it is 95.1% (inactive).
Under `CC1CCc2sc3nc(N4CCN(CCO)CC4)n4ncnc4c3c2C1` (centres undefined) stands 96.4% (inactive).
Turning to `CNC(=O)Cn1c(=O)n(C)c2ccccc21`, the viability was 107% (inactive).
On to `OC1(Cc2ccn[nH]2)CCCCC1`, for which the viability was 105% (inactive).
`COc1ccc2cc3cc(C(=O)NCCc4ccc(OC)c(OC)c4)oc3nc2c1`: the viability is 109% (inactive).
